Most compounds without a hit are left out; they make up all but 5.9% or so of the library.
Pf Dd2 inh: blocks growth of Plasmodium falciparum Dd2 parasites; P. falciparum Dd2 growth, SYBR Green, 72 h; active compounds read low; activity change, % at 10 µM; 94,000 tested, 2.3% active; in the data active = activity change below about -80%; inconclusive = no clear call, values can overlap the other calls
T cruzi growth-1: blocks T. cruzi growth in NIH3T3 culture | T. cruzi beta-gal in NIH3T3, GalScreen luminescence, 90 h | 77,000 tested, 5.9% active | inhibition, % at 8.34 µM;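 active = mean inhibition above about 93%, with at least 55% of replicates each passing it, limit read from the data, passing the limit was not always enough; inconclusive = only one of those two conditions holds; inactive = neither condition holds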
IDH1 R132H inh: inhibitors of human IDH1 R132H. O75874. IDH1 R132H reductase, diaphorase/resazurin fluorescence, 60 min. inhibition, % at 10 µM. 70,000 tested, 0.18% active. AID 624101; in the data active = inhibition above about 34%; inconclusive = no clear call, values can overlap the other calls; inactive = below about 11%;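 also: 0% = DMSO and 100% = no enzyme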
Target sequence (O75874 whole entry R132H): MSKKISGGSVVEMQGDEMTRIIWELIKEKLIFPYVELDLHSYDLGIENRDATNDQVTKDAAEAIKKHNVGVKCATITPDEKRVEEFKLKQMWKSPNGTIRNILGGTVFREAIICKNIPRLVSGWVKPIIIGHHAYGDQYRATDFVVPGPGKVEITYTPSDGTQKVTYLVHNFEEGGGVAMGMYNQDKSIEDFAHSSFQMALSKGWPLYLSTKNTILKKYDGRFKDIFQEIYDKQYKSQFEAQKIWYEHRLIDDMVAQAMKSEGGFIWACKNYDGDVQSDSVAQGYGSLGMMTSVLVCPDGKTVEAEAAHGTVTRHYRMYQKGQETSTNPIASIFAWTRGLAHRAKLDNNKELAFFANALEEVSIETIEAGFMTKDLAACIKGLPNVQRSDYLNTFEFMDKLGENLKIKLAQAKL
KDM4C inh: blocks human GASC-1 (KDM4C) demethylase activity; Q9H3R0; GST-KDM4C 2-372, H3K9me3 peptide, LANCE TR-FRET; inhibition, % at 12.5 µM; 96,000 tested, 0.15% active;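 active = mean replicate inhibition above about 25%, with at least 55% of replicates also reaching it, limit read from the data, passing the limit was not always enough; inconclusive = only one of those two conditions met; inactive = neither condition met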
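Test system: N-terminal GST-fused human GASC-1 (KDM4C) fragment, residues 2-372; quantity: GASC-1 enzyme at 10 nM final in reaction; dosing: single dose; schedule: 30 min demethylation and 1 h detection at room temperature; signal: LANCE TR-FRET, excitation 340 nm, emissions 618 and 671 nm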
T cruzi growth-2: blocks T. cruzi growth in NIH3T3 host cells; shares compounds with T cruzi growth-1; T. cruzi beta-gal in NIH3T3, GalScreen luminescence, 90 h; inhibition, % at 8.35 µM; 5,600 tested, 72% active; AID 651739;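 active = mean replicate inhibition above about 95% and at least 55% of replicates individually reaching it, limit read from the data; inconclusive = only one of the two criteria is met; inactive = neither criterion is met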
T cruzi growth-3: blocks T. cruzi growth in NIH3T3 host cells; shares compounds with T cruzi growth-1; T. cruzi beta-gal in NIH3T3, GalScreen luminescence, 90 h; inhibition, % at 2.09 µM; 5,600 tested, 21% active;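 active = mean inhibition above about 95%, with at least 55% of replicates also reaching it, limit read from the data; inconclusive = meets just one of the two conditions; inactive = meets neither condition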;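 also: plate controls were neutral control median for no effect and positive control median for full effect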
3T3 cytotox: kills mouse NIH/3T3 fibroblasts; cytotoxicity (signal decrease), % at 8.35 µM; 5,600 tested, 14% active; NIH/3T3 viability, CellTiter-Glo ATP luminescence, 90 h; shares compounds with T cruzi growth-1;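 active = mean signal decrease across replicates above about 35% based on untreated-well scatter, with enough replicates individually passing, limit read from the data; inconclusive = no rule stated though some were filed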;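 also: 0% = median of neutral control wells and 100% = median of positive control wells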
NIH3T3 tox 2: cytotoxicity in mouse NIH/3T3 fibroblasts; shares compounds with T cruzi growth-1; NIH/3T3 viability, CellTiter-Glo ATP luminescence, 90 h; inhibition, % at 24.9 µM; 5,600 tested, 56% active; AID 651744;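 active = mean loss of cell viability signal at or above a set limit, and enough replicates individually reaching it; inconclusive = meets only the mean limit or only the replicate share; inactive = meets neither condition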;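 also: 0% = median of neutral control wells and 100% = median of positive control wells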
The depositor's hits bear a star; ? = inconclusive; . = no result given.

SMILES	Pf Dd2 inh	T cruzi growth-1	IDH1 R132H inh	KDM4C inh	T cruzi growth-2	T cruzi growth-3	3T3 cytotox	NIH3T3 tox 2
CC(C)CC#Cc1ccc2c(c1)O[C@H](CN(C)Cc1ccc3c(c1)OCO3)[C@H](C)CN([C@H](C)CO)S2(=O)=O	-32.7	89.2	-0.4	.	.	.	.	.
COc1cccc(CNC(=O)[C@@H]2[C@@H](CO)[C@@H]3Cn4c(ccc(C5=CCCC5)c4=O)[C@@H]3N2CC2CC2)c1	-9.0	37.4	.	11.5	.	.	.	.
O=S(=O)(c1ccc(F)cc1)N1CCCCN2[C@H](C1)[C@@H](c1ccc(-c3ccccc3F)cc1)[C@@H]2CO	14.1	107.3*	.	.	101.0*	65.5	20.9	42.1*
O=S(=O)(c1ccc(F)cc1)N1CCCCN2[C@@H](CO)[C@H](c3ccc(-c4ccccc4F)cc3)[C@@H]2C1	9.6	106.3*	.	.	91.1	50.7	77.5*	100.4*
COc1ccccc1-c1ccc2c(c1)O[C@@H](CN(C)S(=O)(=O)c1ccc(C)cc1)[C@@H](C)CN([C@@H](C)CO)S2(=O)=O	-54.3	127.0*	0.1	0.2	105.2*	105.5*	52.8*	44.0*
C[C@H]1CCCCO[C@@H](CN(C)C(=O)Nc2ccc(C(F)(F)F)cc2)[C@@H](C)CN([C@@H](C)CO)C(=O)c2cc(NC(=O)Cc3ccccc3)ccc2O1	-63.1	?	.	-0.8	106.6*	111.1*	10.8	24.2*
CCCNC(=O)N(C)C[C@H]1Oc2cc(C#Cc3cccc(F)c3)ccc2S(=O)(=O)N([C@H](C)CO)C[C@H]1C	-31.8	125.2*	-1.3	-0.5	105.5*	79.7	30.8	66.3*
COCC#Cc1ccc2c(c1)O[C@H](CN(C)Cc1ccncc1)[C@@H](C)CN([C@H](C)CO)S2(=O)=O	27.1	44.4	1.2	0.7	.	.	.	.
COC(=O)[C@@H]1C[C@@]23C=CC[N+]4([O-])CC[C@@]5(c6ccccc6N[C@@]15C2C)[C@H]34 (stereo not given in full)	.	.	0.1	.	.	.	.	.
CC(C)=CCC/C(C)=C/CC/C(C)=C/CSc1ncn[nH]1	.	.	0.6	.	.	.	.	.
C[C@@H]1CCCCO[C@H](CN(C)Cc2ccc(Cl)c(Cl)c2)[C@@H](C)CN([C@H](C)CO)C(=O)c2cc(NS(=O)(=O)c3cccs3)ccc2O1	-21.3	116.5*	.	0.4	105.2*	1.9	8.7	56.7*
Cn1cnc(S(=O)(=O)N2CCCCN3[C@H](CO)[C@H](c4ccc(C#CC5CCCC5)cc4)[C@H]3C2)c1	-41.3	110.8*	.	-0.1	95.2*	27.2	30.5	105.2*
C[C@@H]1CN([C@H](C)CO)S(=O)(=O)c2ccc(-c3ccccc3)cc2O[C@@H]1CN(C)Cc1cccc(F)c1	-52.2	123.5*	-6.5	-1.7	112.4*	87.8	11.6	104.2*
C/C=C/c1ccc([C@H]2[C@@H](CO)N3CCCCN(C(=O)Nc4ccc(OC)cc4)C[C@H]23)cc1	-17.4	?	.	-0.4	85.4	10.0	-1.4	89.8*
COc1ccc([N+](=O)[O-])cc1NC(=O)CN(C)S(=O)(=O)c1ccc(Cl)cc1	.	.	-0.4	.	.	.	.	.
C[C@H]1CN([C@@H](C)CO)C(=O)c2cc(NS(=O)(=O)c3cccs3)ccc2O[C@H]1CN(C)Cc1ccc(-c2ccccc2)cc1	8.1	?	0.2	-1.6	85.1	-6.6	7.3	54.7*
COc1ccc(CN(C)C[C@@H]2OCCCC[C@@H](C)Oc3ccc(NC(=O)Nc4ccc5c(c4)OCO5)cc3C(=O)N([C@@H](C)CO)C[C@@H]2C)cc1	-9.4	?	1.7	0.1	107.9*	97.7*	11.6	53.4*
C[C@H](CO)N1C[C@H](C)[C@@H](CN(C)C(=O)c2ccc(F)cc2)Oc2cc(C3=CCCCC3)ccc2S1(=O)=O	-72.5	?	-0.3	-3.9	110.2*	52.3	31.1	47.6*

Screening data deposited in PubChem BioAssay by Broad Institute.
